Results reported in ChEMBL document CHEMBL2429849, “Substrate-based fragment identification for the development of selective, nonpeptidic inhibitors of striatal-enriched protein tyrosine phosphatase” (J Med Chem, 2013).
pKi: −log10 of the molar value.

Legend:
[1] = biological target: T1, Dual specificity protein phosphatase 10 (Homo sapiens, UniProt Q9Y6W6); assay: Inhibition of human MKP5 using DiFMUP as substrate after 5 mins by spectrophotometric plate reader analysis
T1 sequence (Q9Y6W6 whole entry): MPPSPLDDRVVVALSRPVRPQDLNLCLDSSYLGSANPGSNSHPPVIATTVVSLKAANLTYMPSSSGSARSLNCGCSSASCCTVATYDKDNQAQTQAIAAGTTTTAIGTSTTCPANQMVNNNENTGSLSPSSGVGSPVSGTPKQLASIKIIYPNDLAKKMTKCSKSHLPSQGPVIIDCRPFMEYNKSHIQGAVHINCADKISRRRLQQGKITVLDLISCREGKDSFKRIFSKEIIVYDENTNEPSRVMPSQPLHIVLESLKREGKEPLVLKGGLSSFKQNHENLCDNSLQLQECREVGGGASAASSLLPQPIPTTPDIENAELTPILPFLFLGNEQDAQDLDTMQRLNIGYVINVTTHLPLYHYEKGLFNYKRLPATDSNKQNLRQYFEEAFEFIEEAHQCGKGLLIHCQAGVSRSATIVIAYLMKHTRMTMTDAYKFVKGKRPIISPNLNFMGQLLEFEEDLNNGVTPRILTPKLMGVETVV
In short: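 The […] substrate was DiFMUP. Buffer was Tris-HCl pH 8.0 with Triton X-100 and 5 mM DTT. Inhibitor was preincubated with enzyme for 5 min at 27 °C before adding substrate. Ki from nonlinear regression of initial-rate substrate–velocity data at several inhibitor concentrations; at least duplicate.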

[2] = Effective permeability of the compound at pH 7.4 by PAMPA; format: ADME; conditions: read-out: Peff
[3] = biological target: T2, Receptor-type tyrosine-protein phosphatase C (Homo sapiens, UniProt P08575); assay: Inhibition of human CD45 using pNPP as substrate after 5 mins by spectrophotometric plate reader analysis
T2 sequence (P08575 whole entry): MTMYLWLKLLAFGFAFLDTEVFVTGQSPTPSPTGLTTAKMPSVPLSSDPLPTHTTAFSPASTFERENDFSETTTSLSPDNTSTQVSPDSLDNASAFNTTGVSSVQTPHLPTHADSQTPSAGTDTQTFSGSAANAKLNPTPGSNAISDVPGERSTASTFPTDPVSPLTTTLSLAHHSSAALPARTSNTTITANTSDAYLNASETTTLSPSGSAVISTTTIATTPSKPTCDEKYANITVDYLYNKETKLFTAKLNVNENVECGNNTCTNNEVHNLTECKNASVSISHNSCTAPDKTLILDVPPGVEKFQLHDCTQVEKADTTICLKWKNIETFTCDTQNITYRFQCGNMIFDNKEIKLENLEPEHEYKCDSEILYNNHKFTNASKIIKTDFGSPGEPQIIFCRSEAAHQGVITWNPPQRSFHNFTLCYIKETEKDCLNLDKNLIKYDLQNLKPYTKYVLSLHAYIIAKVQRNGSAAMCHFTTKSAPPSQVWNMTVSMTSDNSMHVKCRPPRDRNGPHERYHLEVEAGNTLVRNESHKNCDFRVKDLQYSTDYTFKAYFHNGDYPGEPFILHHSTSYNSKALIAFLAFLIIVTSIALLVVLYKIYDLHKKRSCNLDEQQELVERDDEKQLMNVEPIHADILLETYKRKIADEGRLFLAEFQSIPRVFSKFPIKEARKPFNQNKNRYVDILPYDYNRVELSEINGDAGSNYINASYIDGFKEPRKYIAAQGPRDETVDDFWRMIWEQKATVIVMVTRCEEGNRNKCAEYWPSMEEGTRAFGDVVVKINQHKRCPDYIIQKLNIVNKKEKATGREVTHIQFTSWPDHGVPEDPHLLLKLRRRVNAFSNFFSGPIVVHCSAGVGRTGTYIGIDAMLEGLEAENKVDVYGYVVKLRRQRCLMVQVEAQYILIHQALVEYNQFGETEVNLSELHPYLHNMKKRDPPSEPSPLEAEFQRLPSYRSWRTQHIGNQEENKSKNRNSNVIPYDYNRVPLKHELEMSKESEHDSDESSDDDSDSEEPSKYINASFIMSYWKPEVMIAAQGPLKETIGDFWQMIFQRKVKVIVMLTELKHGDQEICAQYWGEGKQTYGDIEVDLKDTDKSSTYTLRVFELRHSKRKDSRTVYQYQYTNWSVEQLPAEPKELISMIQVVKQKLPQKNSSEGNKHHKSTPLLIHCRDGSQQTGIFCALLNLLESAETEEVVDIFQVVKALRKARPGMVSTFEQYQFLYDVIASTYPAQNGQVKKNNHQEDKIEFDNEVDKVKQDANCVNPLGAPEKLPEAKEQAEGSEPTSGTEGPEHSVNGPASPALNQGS
In short: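 Enzyme preincubated 5 min at 27 °C with serially diluted inhibitor (from DMSO) in imidazole/NaCl buffer pH 7.0 with 0.01% Triton X-100 and 5 mM DTT. Started with pNPP (500 μM in assay) and read at 405 nm for 20 min. The pNPP KM was measured for each enzyme. Ki from nonlinear regression of substrate–velocity curves at several inhibitor levels; at least duplicate.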

Homo sapiens = species: Homo sapiens; assay: Selectivity ratio of Ki for human MKP5 to Ki for human STEP
In short: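 STEP, CD45, LAR and TC-PTP used pNPP (500 μM) in imidazole/NaCl pH 7.0 with Triton X-100, read at 405 nm for 20 min. MKP5 used DiFMUP in Tris-HCl pH 8.0. The enzyme's own pNPP KM was used in analysis; ratio of the Ki values.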

Structure (SMILES)	pKi [1]	Papp [2] [×10⁻⁶ cm/s]	pKi [3]	Ratio Ki (Homo sapiens)
O=P(O)(O)[C@H](O)c1ccc(-c2cccc([C@@H](O)c3ccc(Cl)c(Cl)c3)c2)cc1	3.47	< 0.1	3.47	41
O=P(O)(O)[C@H](O)c1ccc(-c2cccc([C@H](O)c3ccc(Cl)c(Cl)c3)c2)cc1	< 3.30		3.57	
